Shown are actives, neighbours in structure and some others; about 4.9% of the full set was active somewhere.
PHOSPHO1 block: PubChem AID 1565; Phosphoethanolamine/phosphocholine phosphatase (Homo sapiens), Q8TCT1; recombinant PHOSPHO1, absorbance phosphatase assay; inhibition, % at 13.3 µM; hit rate 1.1% among 290,000; in the data active = inhibition above about 60%
HSF1 activator: HSF-1 activators, primary screen, NIH3T3-HGL cells, MG132 stress, luminescence, single point | hit rate 1.7% among 300,000 | activation, % at 9 µM | AID 504408, 2011 | NIH3T3-HGL HSF-1 luciferase reporter, 8 h; 100% = twice DMSO control signal;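 active = mean replicate activation of at least 50% with a set share of replicates each reaching 50%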
HSF1 inhib: HSF1 inhibitors in luciferase reporter cells, primary screen, cell-based, NIH3T3, luminescence; NIH3T3-HGL HSE-luciferase, MG132-induced, luminescence 8 h; hits give low values; activity change, negative = inhibition, % at 7.5 µM (by protocol); hit rate 0.77% among 300,000;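 active = more than half of replicate wells show activity change below -50%, luminescence cut by over half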;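 also: luciferase reports HSF-1 transcriptional activity via heat shock element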
CHT inh: inhibitors of human choline transporter CHT. High affinity choline transporter 1 (Homo sapiens), Q9GZV3. CHT-expressing cells, membrane potential dye, choline response; hits give low values. B-score at 10 µM. hit rate 0.86% among 310,000;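 active = B-score over 3 SD under the library average, and starting fluorescence ratio not unusually high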;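 also: choline stimulus applied at its EC90 after an EC20 pre-addition; B-score computed on integrated fluorescence ratio after choline addition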
Target sequence (Q9GZV3 whole entry, looked up): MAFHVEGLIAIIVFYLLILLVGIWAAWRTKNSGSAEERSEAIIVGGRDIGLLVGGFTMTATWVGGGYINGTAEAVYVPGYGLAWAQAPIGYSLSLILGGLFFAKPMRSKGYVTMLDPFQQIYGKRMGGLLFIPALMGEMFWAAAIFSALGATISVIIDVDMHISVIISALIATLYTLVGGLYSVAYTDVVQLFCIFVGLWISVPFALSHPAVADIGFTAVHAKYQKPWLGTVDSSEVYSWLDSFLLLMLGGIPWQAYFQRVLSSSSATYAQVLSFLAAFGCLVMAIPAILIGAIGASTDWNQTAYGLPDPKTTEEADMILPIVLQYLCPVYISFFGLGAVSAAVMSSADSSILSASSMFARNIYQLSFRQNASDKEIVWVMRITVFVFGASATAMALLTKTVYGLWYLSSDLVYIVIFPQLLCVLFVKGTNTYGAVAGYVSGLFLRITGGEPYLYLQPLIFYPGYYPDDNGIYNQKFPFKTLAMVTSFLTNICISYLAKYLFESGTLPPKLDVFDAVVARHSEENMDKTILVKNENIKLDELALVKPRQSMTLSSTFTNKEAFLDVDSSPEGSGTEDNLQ
CHT allo act: CHT positive allosteric modulators, primary screen, cell-based, membrane potential dye, choline EC20; High affinity choline transporter 1 (Homo sapiens), Q9GZV3; CHT-expressing cells; hits give high values; LV-AA mutant CHT in HEK293 cells; B-score at 10 µM; hit rate 0.49% among 310,000; AID 488977, 2010;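 active = initial fluorescence not abnormally high and integrated response B-score, plate-corrected, over 3 SD above library mean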
Hep lipid drop: inhibitors of hepatocyte lipid droplet formation, primary screen, imaging, high-throughput imaging, BODIPY stain | hit rate 0.4% among 240,000 | AML12 mouse hepatocytes, oleate lipid droplets | inhibition, % at 6.5 µM;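 active = lipid droplet intensity inhibited by at least 50%, with more than 500 cells counted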
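Assay system: AML12 mouse liver cells | Compound: 6.5 µM single-point dosing | Schedule: Overnight exposure | Technique: Fluorescence imaging, 20x objective, two fields per well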
Each line names hits and unclear results; the compound was inactive in the other large screens.

CS(=O)(=O)N1N=C(c2ccc(Br)cc2)CC1c1cccs1 (configuration not stated)	HSF1 activator 52
Nc1cc(N)nc(SCC(=O)NNC(=O)Cc2ccccc2)n1	none
COC(=O)c1c(C)[nH]c(C)c1-c1ccc(C)cc1	none
Cc1ccc(Cl)cc1Nc1nc(-c2sc(NC(=O)C(C)(C)C)nc2C)cs1	PHOSPHO1 block 72 (no result: Hep lipid drop)
CC(C)NCc1nnc(-c2ccc(Cl)cc2)o1	none
CC(=O)c1sc(-c2ccc(F)cc2)cc1NS(=O)(=O)c1ccc(C)cc1	none
O=C(Nc1nc2c(s1)CCc1ccccc1-2)c1cccs1	HSF1 activator 57 (no result: Hep lipid drop)
O=C(COC(=O)C1CSC2(c3ccc(F)cc3)CCC(=O)N12)NC(=O)NC1CCCC1 (configuration not stated)	HSF1 activator 57
Cc1cc(Sc2ncnc(N)c2[N+](=O)[O-])ncn1	HSF1 activator 64.9
O=C(CSc1nccn(-c2ccc(F)c(F)c2)c1=O)NC1CCCC1	HSF1 activator 62.0 (no result: PHOSPHO1 block, CHT inh, CHT allo act, Hep lipid drop)
O=C(CSc1nc2ccccc2n1CCc1ccccc1)c1ccc(O)c(O)c1	none (no result: HSF1 activator, HSF1 inhib, CHT inh, CHT allo act)
O=C(Nc1ccc(Nc2ccccc2)cc1)Nc1ccccc1Cl	HSF1 activator 56.2
COc1ccc(/C=C/C2=NN(C)C(=O)CC2)cc1	none
c1cc2c(cc1C1=NNC(=NC3CC3)SC1)OCCO2	none
COc1ccccc1OCc1nnc(SCCN2CCOCC2)o1	HSF1 activator 58.2 (no result: Hep lipid drop)
Cc1cc(/C=N/NC(=O)c2cccs2)c(C)n1-c1cnccn1	none
Cn1c(=O)c(C(=O)Nc2ncccc2O)c(O)c2ccccc21	PHOSPHO1 block 82 (no result: Hep lipid drop)
C=CCn1c(=O)c2c3c(sc2n2c(Nc4ccccc4)nnc12)CCCC3	HSF1 activator 68
Cc1cccc(Oc2nccc(C(F)(F)F)c2C(=O)Nc2ccc(F)cc2F)c1	none
Cc1cc(C)c2nc3s/c(=C/c4ccccc4)c(=O)n3c2c1	PHOSPHO1 block 93 (no result: HSF1 activator, HSF1 inhib, CHT inh, CHT allo act)
N#Cc1c2n(c3c(=S)nc[nH]c13)CCCCC2	PHOSPHO1 block 96 (no result: Hep lipid drop)
Cc1ccc(C)c(Cn2c(C)nc3c(sc(=S)n3-c3ccccc3)c2=O)c1	none
CCOC(=O)CC(=O)CSCC(=O)Nc1ccc(C)cc1	HSF1 activator 86
CC(C)(C)c1nc(SCC(=O)Nc2ccc(N3CCOCC3)cc2)c2ccccc2n1	HSF1 activator 58 (no result: Hep lipid drop)
Cc1cc(C(=O)Nc2cccc(C(=O)O)c2)oc1C	HSF1 inhib -53
Cc1cc(Cl)ccc1OCc1cn2cccnc2n1	HSF1 activator 94
O=C(COC(=O)c1ccccc1[N+](=O)[O-])Nc1nnc(-c2ccccc2)o1	none (no result: PHOSPHO1 block, Hep lipid drop)
Cc1coc2cc3oc(=O)c(CC(=O)N(C)CC(=O)O)c(C)c3cc12	none
Cc1cccc(-c2cc(C(=O)NCCCn3ccnc3)c3ccccc3n2)c1	none (no result: HSF1 activator, HSF1 inhib, CHT inh, CHT allo act, Hep lipid drop)
O=C1CCCCc2sc(Br)c([N+](=O)[O-])c2N1	HSF1 activator 131.8
Cc1c(C(C)NC(=O)c2ccc3nc(Cc4ccccc4F)oc3c2)cnn1C (configuration not stated)	none
COc1cc(NC(=O)c2c(OC)cccc2OC)ccc1NC(=O)c1cc2ccccc2o1	HSF1 activator 52
Cc1cccc(CS(=O)(=O)c2nnc([C@H](Cc3ccccc3)NC(=O)OC(C)(C)C)o2)c1	HSF1 inhib -68 (no result: Hep lipid drop)
Cc1cc(C)c2c(n1)nn1c(NCCCN(C)C)cc(C)nc21	CHT allo act 8.1 (no result: Hep lipid drop)
CCN1CCN(C(=O)c2cc3c(=O)n4ccccc4nc3s2)CC1	none (no result: Hep lipid drop)

Source: PubChem (several laboratories)
